Our source for the cytotoxicity values is ChEMBL document CHEMBL4513216, “Probing the Open Global Health Chemical Diversity Library for Multistage-Active Starting Points for Next-Generation Antimalarials” (ACS Infect Dis, 2020).

A short description of this data set: Toxicity liver stage against HepG2, at 10uM. In kind it is cell-based. To be noted: human, HepG2-A16-CD81EGFP cells; read-out: INHIBITION
Further details: test concentration 10 uM, cell line HepG2-A16-CD81EGFP. An outline of the steps: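 Uninfected HepG2-A16-CD81EGFP cells, 3 × 10^3 per well, 1536-well, plated on prespotted compound at 10 μM final, parasite-free screening media added to match infected plates; puromycin 10 μM positive, DMSO 0.5% negative; run in parallel with 48 h PbLuc assay at 37 °C, 5% CO2; viability by CellTiter-Glo luminescence, normalized to controls.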
In the case of `CC(CN1CCOCC1)OC(=O)c1ccccc1Cl` (configuration not stated), the cytotoxicity at 10 µM is -4.52%.
Next, `COCCn1cnc2ccc(NC(=O)c3c(C)noc3C)cc2c1=O`: 4.13%.
The figure for `CCc1c(C)nc2n(c1=O)CC(C(=O)NCc1cccs1)CS2` (configuration not stated) is 15.2%; for `Cc1nc(N2CCOCC2)nc(C)c1NC(=O)Cc1ccc(Cl)cc1` it is -4%; for `COCCn1c2c(ccc1=O)CC(N)CC2` (configuration not stated) it is 9.77%.
Next, `CN1CCCC2(C1)CN(C(=O)C1CCCCC1)CCO2` (configuration not stated): 0.994%; `Cc1cccc(CN2CCc3nnc(CN(C)C)n3CC2)n1`: -1.54%.
Turning to `Cc1nnc([C@H]2C[C@@H]3CCN(Cc4cc(C)on4)C[C@H]3O2)[nH]1`, the cytotoxicity at 10 µM is -5.03%.
Next, `Cc1noc([C@H]2COC[C@H]3CN(C(=O)Cc4cccs4)C[C@H]32)n1`: 3.3%.
Next, `COCCN1CC[C@H]2OCC[C@@H](C(=O)Nc3cccnc3)[C@@H]2C1`: 4.81%.
The figure for `CC(C)NC(=O)CC1(Cn2cnnn2)CCCCC1` is 9.54%.
With `CNc1nc2c(s1)C(c1cc(Cl)ccc1F)CC(=O)N2` (configuration not stated), the cytotoxicity at 10 µM was determined as 10.3%.
As for `Cc1noc(C2CCN(C(=O)C3CCCO3)CC2)n1` (configuration not stated), the cytotoxicity at 10 µM stood at 3.95%.
In the case of `Cc1c(S(=O)(=O)NCC(C)Cn2cc(Cl)cn2)cnn1C` (configuration not stated), the cytotoxicity at 10 µM is 0.446%.
Next, `Cn1cc(CN2CCC(c3ncc(Cl)cc3S(C)(=O)=O)CC2)cn1`: -0.83%.
The figure for `Oc1cccc(CNCC2CCCO2)c1` (configuration not stated) is -1.37%; for `CCc1nnc2n1CCN(c1nc3ccccc3o1)C2` it is 2.11%; for `O=c1n(CCNCc2ccc(-c3ccccc3)cc2)nc2ccccn12` it is 0.932%.
Next, `O=C(c1cccnc1)N1CCSCC1`: -15.1%; `CC(C)c1ccc(C2(C(=O)NCCS(N)(=O)=O)CCC2)cc1`: -2%; `CCc1csc(C2CCCN(C(=O)c3ccc4c(c3)OCO4)C2)n1` (configuration not stated): 1.71%.
In the case of `O=C(c1ccncc1)N(CCO)Cc1cc(Br)ccc1F`, the cytotoxicity at 10 µM was found to be 10.2%.
Next, `Cc1nnc(CN2CCCC2c2cccc(Br)c2)o1` (configuration not stated): -3.51%; `Cc1cc2c(cc1NC(=O)NC(C)(C)C)OCO2`: -1.47%; `CC1CCN(CC(O)CNc2ccc(Cl)cn2)CC1` (configuration not stated): 17.2%.
The figure for `O=S(=O)(Nc1nccs1)c1cc(Cl)cc2c1OCC2` is -2.19%; for `CCc1cc(CNC(=O)N2Cc3ccccc3N(C)CC2C)[nH]n1` (configuration not stated) it is 16.3%.
Next, `Cc1cc(=O)n2nc(Oc3cccc(I)c3)sc2n1`: 3.63%; `CCC(C#N)NC(=O)c1ccc(Oc2cccnc2)cc1` (configuration not stated): -5.82%; `Cc1cnn(Cc2cc(F)ccc2F)c1NC(=O)NC1CC1`: 16.9%.
With `CC(CNC(=O)c1ccc(F)cc1Cl)N1CCCC1` (configuration not stated), the cytotoxicity at 10 µM came out at 14.4%.
The figure for `CCc1nc(CN2CCCN(Cc3cnn(C)c3)CC2)no1` is -2%.
On to `Cc1ncoc1C(=O)N1CC[C@@]2(C[C@H](NS(C)(=O)=O)CCO2)C1`, for which the cytotoxicity at 10 µM is -73%.
Turning to `CCS(=O)(=O)NC1CCc2c(ccc(=O)n2CC2CC2)C1` (configuration not stated), the cytotoxicity at 10 µM is -67.2%.
For the molecule `CC(C)NC(=O)C1CN(C(=O)NCc2ccccc2)CC12CCOCC2` (configuration not stated), the cytotoxicity at 10 µM was -84.6%.
Next, `CCOCC1CN(Cc2cnn(C)c2)Cc2cnn(C)c21` (configuration not stated): -89.6%; `O=C(C1CCOCC1)N1CC[C@@H](N2CCOCC2)[C@@H]1Cc1ccccc1`: -77.2%; `CC(=O)N1CC[C@H]2OCC[C@@H](C(=O)NCc3ccco3)[C@H]2C1`: -81.5%.
Next, `CCOC[C@@H]1CCC[C@@]12CN(Cc1nccs1)CCO2`: 1.77%.
Next, `Cc1cc(N[C@H]2CN(CC(C)(C)N3CCOCC3)C[C@@H]2C2CC2)ncn1`: 2.03%; `CCNC(=O)Cc1ccc(-c2cccc3c2CCNC3)cc1`: 13.6%.
Turning to `CCNC(=O)Cn1ncc(N(C)CCc2ccccc2)cc1=O`, the cytotoxicity at 10 µM is 5.69%.
Next, `COCC[C@]1(O)CCN(Cc2nc(C(C)C)cs2)C[C@H]1C`: -6.26%; `CC(C)(C)c1cc(CN2CCOCC(O)C2)n[nH]1` (configuration not stated): -3.89%; `COCCN1CC2(CCCN(C(=O)NCc3ccccc3)C2)CCC1=O` (configuration not stated): -9.31%.
The figure for `CCC(=O)N1CCN(C(=O)CCn2cc(Cl)cn2)[C@H]2CS(=O)(=O)C[C@H]21` is -6.39%; for `Cc1ccc(NC2CCCN(CCCc3ccccc3)C2)nn1` (configuration not stated) it is -2.81%.
Next, `CNC(=O)CCN(C)c1nc(-c2ccncc2)nc2c1CCNC2`: -1.54%; `O=C(CCn1ccccc1=O)N1CCN(Cc2cccc(Cl)c2)CC1`: -1.97%; `CCN1CC(C(=O)N2CCN(CCn3cccc3)CC2)CC1=O` (configuration not stated): -3.64%.
For the molecule `Cc1ccc(-c2nnc(CN3CC[C@H](CO)[C@@H](O)C3)o2)n1C`, the cytotoxicity at 10 µM is -4.39%.
The figure for `O=c1cc(-c2ccncc2)nc(-c2ccc(CN3CC[C@@H](O)C3)cc2)[nH]1` is 3.03%; for `CC(=O)NCC(=O)N(CCN1CCOCC1)Cc1ccco1` it is -9.04%.
The figure for `CCNc1ncc(C(=O)N(C)Cc2nc3cc(Cl)ccc3[nH]2)cn1` is -44.3%; for `CCN(C)Cc1n[nH]c(=O)n1-c1cc(F)ccc1C` it is 11.4%; for `COc1cccc2c1OCC(C(=O)NCc1nc3c(s1)CCCC3)C2` (configuration not stated) it is -43.3%.
Next, `CC(C)c1cc(NC(CCO)c2ccccc2)n2nccc2n1` (configuration not stated): -45.4%; `CCc1oc(C(=O)N(C)Cc2nonc2C)cc1CN(CC)CC`: -10.3%.
Regarding `CNC(=O)c1nc(Cn2ncc3ccccc3c2=O)no1`, the cytotoxicity at 10 µM was found to be 6.6%.
Next, `CCN(Cc1cccc(C(=O)Nc2cn(C)nn2)c1)[C@H]1COC[C@@H]1O`: -2.77%; `CN(C)CCCn1ccnc1C1CCCN(c2cc(N)ncn2)C1` (configuration not stated): -2.1%.
The figure for `O=C(c1ccc[nH]1)N1CCC2(CC1)C(=O)Nc1ccccc12` is 2.09%; for `CC(C)n1ccnc1C1CCN(C(=O)c2ccccc2)CC1` it is -10.9%.
The figure for `Cc1ccc(C(=O)NS(=O)(=O)c2ccccc2Cl)c(=O)[nH]1` is -8.81%; for `COc1ccc(S(=O)(=O)NC(=O)COc2ccc3c(c2)CCC3)cc1` it is -6.72%; for `CC(=O)c1ccc(OCC(=O)NS(=O)(=O)c2cccnc2)cc1` it is -18%.
On to `N#Cc1cn(C2CC2)c(=O)n(CC(O)c2ccc(F)cc2)c1=O` (configuration not stated), for which the cytotoxicity at 10 µM was 2.37%.
For the molecule `Cn1cnnc1C1CCN(C(=O)c2cc3c(s2)CCCC3)CC1`, the cytotoxicity at 10 µM is -19%.
Next, `Cc1cnc(CN2CCCC(c3cc(C)[nH]n3)C2)cn1` (configuration not stated): 0.802%; `Cc1cc(OCC(=O)N2CCCC(c3noc(C(C)C)n3)C2)no1` (configuration not stated): -4.56%; `CC(C)(C)n1ncc2c1CCCC2NCc1cccc2c1OCCO2` (configuration not stated): -2.69%.
Next, `COc1ccc(N(C)Cc2nc3c(cnn3C)c(=O)[nH]2)cc1OC`: -10.7%; `Cc1cnn(CC2CCCCN2C(=O)Cc2cccc(F)c2)c1` (configuration not stated): -10.7%.
Next, `CCNc1cc2c(nn1)CCN(C(=O)c1cc(C)n(C3CC3)c1C)C2`: -0.282%; `Cc1ccc(-c2nc(CN3CCCC(C(=O)N(C)C)C3)cs2)o1` (configuration not stated): -14%; `CCc1nccn1C1CCCN(C(=O)c2ccc3[nH]c(=O)[nH]c3c2)C1` (configuration not stated): -3.71%.
In the case of `O=C(NCCN1CCCCC1)c1scnc1Cl`, the cytotoxicity at 10 µM was -7.69%.
Next, `Cc1csc(N2CCCN(C(=O)C(C)n3ccnc3)CC2)n1` (configuration not stated): -9.46%; `Cc1ccc(N(C)C2CCN(C(=O)CCc3ccco3)CC2)nn1`: -7%.
Next, `O=C(NCC1CCOC1)c1ccc(OCC(F)(F)F)nc1` (configuration not stated): -5.64%; `CN(CC1COc2ccccc2O1)C(=O)NCCCn1cncn1` (configuration not stated): -0.884%.
The figure for `Cc1nn(C)c(N2CCOCC2)c1CNC1CCc2ccccc2C1` (configuration not stated) is -11.4%.
Turning to `COc1ccc(NC(=O)c2ccc(-n3ncc(C#N)c3N)cc2)cn1`, the cytotoxicity at 10 µM was -5.77%.
Next, `CC1CCN(c2cncc(CCC3CCCN3)n2)CC1` (configuration not stated): 4.52%.
The figure for `O=C1CCC2(CCC(NC(=O)NCc3cccnc3)CC2)N1` (configuration not stated) is -5.25%; for `CC(C)OCc1nn(C)c2c1CN(Cc1cccs1)CC2` it is -99.5%.
Turning to `CNC(=O)CN1CCOCC12CCN(C(=O)c1ccccc1)CC2`, the cytotoxicity at 10 µM is -82.2%.
The figure for `CO[C@@H]1CCN(Cc2c(C)noc2C)[C@@H]2CN(Cc3ccco3)C[C@@H]21` is 8.64%.
Next, `O=C(c1ccccn1)N1CCCC2(CCN(c3ccsc3)C2=O)C1` (configuration not stated): -136%.
`COCC1CN(C(=O)Cc2cccc(F)c2)Cc2ccnn2C1` (configuration not stated): the cytotoxicity at 10 µM was -73%.
Next, `Cc1nc(CN2CC3(CCN(c4cnccn4)C3)CC2=O)cs1` (configuration not stated): 1.36%.
Next, `Cn1cc(CN2CCC[C@]3(C[C@@H](Oc4ncccc4F)CO3)C2)cn1`: 9.66%.
The figure for `COc1c(CNC2CCc3cc(F)ccc32)c(C)nn1C` (configuration not stated) is -8.11%; for `CCN1CC[C@@]2(C(=O)Nc3ccccc3)CCN(S(C)(=O)=O)CC[C@@H]12` it is 7.14%.
As to `COC[C@]12COC[C@H]1CN(Cc1ccc3c(c1)OCO3)C2`, the cytotoxicity at 10 µM was -108%.
The figure for `CCO[C@@H]1CC[C@H]2[C@H]1OCCN2Cc1ccoc1` is -96.9%; for `Cn1cc(-c2cnc(N3CCOCC3)nc2)cc1C(=O)NCCO` it is 7.15%.
